What was measured:
[1] = Selectivity index, ratio of EC50 for agonist activity at human S1P3 receptor expressed in EDG3-Ga15-bla HEK293T cell membranes to EC50 for agonist activity at human S1P1 receptor expressed in CHO cell membranes; assay type: cell-based
Method in brief: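 S1P3/S1P1 ratio of GTPγ[35S] EC50s. Membranes from EDG3-Ga15-bla HEK293T (S1P3) or S1P1/CHO cells, […], 0.2 nM final [35S]GTP. HEPES pH 7.5 buffer with MgCl2, NaCl, EGTA, DTT, GDP, BSA and saponin. 45 min at room temperature, filtration read-out. Each EC50 taken at 50% of the compound's own Ymax.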

Rattus norvegicus [2] = experiment: Reduction in circulating lymphocytes in Lewis rat at 1 mg/kg, po after 4 hrs; assay type: functional
Method in brief: (§1)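 Healthy Lewis rats dosed orally with test article as solution or suspension in vehicle, or vehicle alone. Blood drawn at 4 h and 24 h. Circulating lymphocyte percentage measured by hematology analyzer, expressed as reduction versus the vehicle group. Group average, n = 3–4.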

Plasma = experiment: Ratio of plasma concentration Lewis rat at 1 mg/kg, po after 4 hrs to plasma concentration Lewis rat at 1 mg/kg, po after 24 hrs; assay type: ADME, organism-based; details: in vivo
Method in brief: (§2)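 Lewis rats given 1.0 mg/kg orally as solution or suspension in vehicle. Plasma drug concentration measured in blood drawn at 4 h and 24 h; 4 h/24 h ratio taken from these values.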

[3] = molecular target: Sphingosine 1-phosphate receptor 1 (Homo sapiens, UniProt P21453); experiment: Agonist activity at human S1P1 receptor expressed in CHO cell membranes assessed as stimulation of [35S]GTPgamma binding incubated for 45 mins by liquid scintillation counting method
Sphingosine 1-phosphate receptor 1, sequence (P21453 whole entry): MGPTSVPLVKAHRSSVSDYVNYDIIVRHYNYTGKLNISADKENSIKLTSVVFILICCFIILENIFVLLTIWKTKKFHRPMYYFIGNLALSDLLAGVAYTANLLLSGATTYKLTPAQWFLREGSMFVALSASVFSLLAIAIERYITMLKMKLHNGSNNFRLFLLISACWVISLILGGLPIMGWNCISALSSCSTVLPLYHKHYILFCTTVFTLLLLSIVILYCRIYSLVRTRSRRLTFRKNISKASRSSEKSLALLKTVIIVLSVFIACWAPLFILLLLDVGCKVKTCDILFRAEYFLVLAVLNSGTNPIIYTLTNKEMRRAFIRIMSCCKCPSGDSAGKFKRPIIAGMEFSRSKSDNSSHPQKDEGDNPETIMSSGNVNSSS
Method in brief: (§3)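 Membranes from S1P1/CHO cells (S1P1) or EDG3-Ga15-bla HEK293T cells (S1P3), final protein […], with 3-fold compound dilutions. Buffer: 20 mM HEPES pH 7.5, 10 mM MgCl2, 150 mM NaCl, 1 mM EGTA, 1 mM DTT, GDP, 0.1% fatty acid free BSA, saponin. [35S]GTP 0.2 nM final. Room temperature, 45 min. Filtered, washed with water, dried 60 °C. EC50 taken at 50% of each compound's Ymax.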

[4] = molecular target: Sphingosine 1-phosphate receptor 3 (Homo sapiens, UniProt Q99500); experiment: Agonist activity at human S1P3 receptor expressed in EDG3-Ga15-bla HEK293T cell membranes assessed as stimulation of [35S]GTPgamma binding incubated for 45 mins by liquid scintillation counting method; parameters: species or system HEK-293T; method in brief: as §3
Sphingosine 1-phosphate receptor 3, sequence (Q99500 whole entry): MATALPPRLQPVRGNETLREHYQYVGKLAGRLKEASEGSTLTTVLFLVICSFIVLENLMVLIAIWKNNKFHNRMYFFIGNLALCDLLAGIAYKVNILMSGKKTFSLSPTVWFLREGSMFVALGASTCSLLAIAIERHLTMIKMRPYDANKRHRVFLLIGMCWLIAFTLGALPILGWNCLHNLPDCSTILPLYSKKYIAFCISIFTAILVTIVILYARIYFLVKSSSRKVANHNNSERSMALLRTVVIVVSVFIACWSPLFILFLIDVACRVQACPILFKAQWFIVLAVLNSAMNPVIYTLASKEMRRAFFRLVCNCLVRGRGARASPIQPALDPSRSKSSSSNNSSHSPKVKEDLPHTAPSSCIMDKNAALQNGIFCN

[5] = Plasma concentration Lewis rat at 1 mg/kg, po after 4 hrs; assay type: ADME, organism-based; method in brief: as §2
Rattus norvegicus [6] = experiment: Reduction in circulating lymphocytes in Lewis rat at 1 mg/kg, po after 24 hrs; assay type: functional; method in brief: as §1
[7] = Plasma concentration Lewis rat at 1 mg/kg, po after 24 hrs; assay type: ADME, organism-based; method in brief: as §2
Rattus norvegicus [8] = experiment: Reduction in circulating lymphocytes in Lewis rat at 0.3 mg/kg, po after 24 hrs; assay type: functional; method in brief: as §1
CHO [9] = experiment: Selectivity index, ratio of EC50 for agonist activity at human S1P4 receptor to EC50 for agonist activity at human S1P1 receptor expressed in CHO cell membranes; assay type: cell-based
CHO [10] = experiment: Selectivity index, ratio of EC50 for agonist activity at human S1P5 receptor to EC50 for agonist activity at human S1P1 receptor expressed in CHO cell membranes; assay type: cell-based
[11] = Protein binding in human plasma; assay type: ADME, cell-free; details: read-out: PPB (converted)
[12] = Protein binding in mouse plasma; assay type: ADME, cell-free; details: read-out: PPB (converted)
[13] = Protein binding in rat plasma; assay type: ADME, cell-free; details: read-out: PPB (converted)
[14] = Protein binding in dog plasma; assay type: ADME, cell-free, Canis lupus familiaris; details: read-out: PPB (converted)
[15] = Protein binding in monkey plasma; assay type: ADME, cell-free, Macaca mulatta; details: rhesus monkey, read-out: PPB (converted)
Salmonella typhimurium = experiment: Mutagenicity in Salmonella typhimurium; assay type: toxicity, organism-based; details: salmonella enterica subsp. enterica serovar typhimurium
hERG (KCNH2) [16] = molecular target: T1, hERG (KCNH2) (Homo sapiens, UniProt Q12809); experiment: Inhibition of human ERG at 10 uM by patch clamp assay
T1 sequence (Q12809 whole entry): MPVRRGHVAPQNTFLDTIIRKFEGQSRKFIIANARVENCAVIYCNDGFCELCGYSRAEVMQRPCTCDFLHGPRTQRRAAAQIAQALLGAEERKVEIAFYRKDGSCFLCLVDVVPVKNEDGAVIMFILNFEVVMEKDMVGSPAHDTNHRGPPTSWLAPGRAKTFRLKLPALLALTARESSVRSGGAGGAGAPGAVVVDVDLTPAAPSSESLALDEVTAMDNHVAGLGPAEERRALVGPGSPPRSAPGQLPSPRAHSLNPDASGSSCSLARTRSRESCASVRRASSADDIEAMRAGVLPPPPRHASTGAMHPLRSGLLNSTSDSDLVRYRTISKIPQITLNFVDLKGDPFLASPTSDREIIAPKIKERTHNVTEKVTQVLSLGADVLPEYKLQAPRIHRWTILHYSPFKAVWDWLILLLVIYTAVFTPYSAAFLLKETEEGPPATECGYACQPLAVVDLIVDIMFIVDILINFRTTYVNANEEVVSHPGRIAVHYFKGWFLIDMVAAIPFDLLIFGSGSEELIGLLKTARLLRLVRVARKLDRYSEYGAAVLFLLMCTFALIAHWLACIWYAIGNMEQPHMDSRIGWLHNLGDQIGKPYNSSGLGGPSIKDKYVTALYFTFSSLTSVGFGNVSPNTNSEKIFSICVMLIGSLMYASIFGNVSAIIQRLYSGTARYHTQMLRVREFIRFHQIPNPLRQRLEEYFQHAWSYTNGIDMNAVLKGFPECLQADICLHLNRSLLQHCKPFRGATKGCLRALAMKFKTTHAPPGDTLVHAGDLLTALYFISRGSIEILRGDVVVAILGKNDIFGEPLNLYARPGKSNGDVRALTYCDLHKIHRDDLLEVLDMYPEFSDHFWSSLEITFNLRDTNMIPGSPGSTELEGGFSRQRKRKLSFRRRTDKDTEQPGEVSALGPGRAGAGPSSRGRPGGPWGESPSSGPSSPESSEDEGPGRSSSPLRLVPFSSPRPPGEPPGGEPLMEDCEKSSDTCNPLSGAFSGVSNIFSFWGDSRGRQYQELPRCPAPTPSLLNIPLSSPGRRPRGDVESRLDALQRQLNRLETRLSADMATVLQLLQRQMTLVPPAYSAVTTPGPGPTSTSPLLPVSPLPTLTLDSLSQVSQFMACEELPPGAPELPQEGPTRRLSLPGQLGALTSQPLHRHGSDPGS

hERG (KCNH2) [17] = molecular target: T1, hERG (KCNH2); experiment: Inhibition of human ERG at 30 uM by patch clamp assay
Homo sapiens [18] = species on record: Homo sapiens; experiment: Inhibition of sodium channel (unknown origin) at 10 uM under 1 and 4 Hz condition by patch clamp assay
Homo sapiens [19] = species on record: Homo sapiens; experiment: Inhibition of potassium channel (unknown origin) at 10 uM by patch clamp assay
Cytochrome P450 1A2 = molecular target: T2, Cytochrome P450 1A2 (Homo sapiens, UniProt P05177); experiment: Inhibition of CYP1A2 (unknown origin); assay type: ADME
T2 sequence (P05177 whole entry): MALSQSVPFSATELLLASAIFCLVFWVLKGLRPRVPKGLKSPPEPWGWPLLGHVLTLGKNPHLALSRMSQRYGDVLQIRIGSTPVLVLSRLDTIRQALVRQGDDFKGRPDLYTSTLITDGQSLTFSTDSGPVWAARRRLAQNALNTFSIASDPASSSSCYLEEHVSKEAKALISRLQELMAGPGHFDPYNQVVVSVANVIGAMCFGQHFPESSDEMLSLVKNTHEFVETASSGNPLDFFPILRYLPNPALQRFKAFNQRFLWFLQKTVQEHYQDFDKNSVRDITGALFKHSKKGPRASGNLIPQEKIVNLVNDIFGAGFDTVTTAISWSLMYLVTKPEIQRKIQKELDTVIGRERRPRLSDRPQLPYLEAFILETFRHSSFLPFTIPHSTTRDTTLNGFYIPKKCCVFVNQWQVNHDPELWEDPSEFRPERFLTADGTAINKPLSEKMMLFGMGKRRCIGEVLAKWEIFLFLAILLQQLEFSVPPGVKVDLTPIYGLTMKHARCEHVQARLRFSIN

Cytochrome P450 2B6 = molecular target: T3, Cytochrome P450 2B6 (Homo sapiens, UniProt P20813); experiment: Inhibition of CYP2B6 (unknown origin); assay type: ADME
T3 sequence (P20813 whole entry): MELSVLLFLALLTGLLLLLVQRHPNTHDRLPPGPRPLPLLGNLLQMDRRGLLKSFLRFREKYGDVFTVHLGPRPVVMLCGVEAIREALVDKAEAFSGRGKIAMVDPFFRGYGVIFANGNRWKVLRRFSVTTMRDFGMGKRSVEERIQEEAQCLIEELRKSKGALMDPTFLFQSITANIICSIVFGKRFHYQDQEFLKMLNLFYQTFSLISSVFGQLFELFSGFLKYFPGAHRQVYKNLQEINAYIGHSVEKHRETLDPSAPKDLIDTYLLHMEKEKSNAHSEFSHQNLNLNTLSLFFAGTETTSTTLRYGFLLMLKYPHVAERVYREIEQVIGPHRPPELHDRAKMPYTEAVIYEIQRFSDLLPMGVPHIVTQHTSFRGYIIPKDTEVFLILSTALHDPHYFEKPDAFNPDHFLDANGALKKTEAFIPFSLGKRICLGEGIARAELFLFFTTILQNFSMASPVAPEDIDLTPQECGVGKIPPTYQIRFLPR

Cytochrome P450 2C8 = molecular target: T4, Cytochrome P450 2C8 (Homo sapiens, UniProt P10632); experiment: Inhibition of CYP2C8 (unknown origin); assay type: ADME
T4 sequence (P10632 whole entry): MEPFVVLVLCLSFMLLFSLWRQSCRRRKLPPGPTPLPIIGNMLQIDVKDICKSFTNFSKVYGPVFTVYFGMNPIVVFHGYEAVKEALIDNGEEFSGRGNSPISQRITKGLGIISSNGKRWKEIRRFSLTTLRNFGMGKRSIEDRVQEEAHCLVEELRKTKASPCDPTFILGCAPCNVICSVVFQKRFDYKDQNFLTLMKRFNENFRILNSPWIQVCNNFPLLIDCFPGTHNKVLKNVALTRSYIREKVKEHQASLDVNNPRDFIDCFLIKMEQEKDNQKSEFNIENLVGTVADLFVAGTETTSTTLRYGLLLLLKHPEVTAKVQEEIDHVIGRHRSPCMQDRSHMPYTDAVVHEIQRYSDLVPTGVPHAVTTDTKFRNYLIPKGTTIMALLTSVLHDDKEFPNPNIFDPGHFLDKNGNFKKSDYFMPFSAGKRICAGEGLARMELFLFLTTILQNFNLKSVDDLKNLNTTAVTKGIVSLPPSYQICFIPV

Cytochrome P450 2C9 = Cytochrome P450 2C9 (Homo sapiens, UniProt P11712); experiment: Inhibition of CYP2C9 (unknown origin); assay type: ADME
Cytochrome P450 2C9, sequence (P11712 whole entry): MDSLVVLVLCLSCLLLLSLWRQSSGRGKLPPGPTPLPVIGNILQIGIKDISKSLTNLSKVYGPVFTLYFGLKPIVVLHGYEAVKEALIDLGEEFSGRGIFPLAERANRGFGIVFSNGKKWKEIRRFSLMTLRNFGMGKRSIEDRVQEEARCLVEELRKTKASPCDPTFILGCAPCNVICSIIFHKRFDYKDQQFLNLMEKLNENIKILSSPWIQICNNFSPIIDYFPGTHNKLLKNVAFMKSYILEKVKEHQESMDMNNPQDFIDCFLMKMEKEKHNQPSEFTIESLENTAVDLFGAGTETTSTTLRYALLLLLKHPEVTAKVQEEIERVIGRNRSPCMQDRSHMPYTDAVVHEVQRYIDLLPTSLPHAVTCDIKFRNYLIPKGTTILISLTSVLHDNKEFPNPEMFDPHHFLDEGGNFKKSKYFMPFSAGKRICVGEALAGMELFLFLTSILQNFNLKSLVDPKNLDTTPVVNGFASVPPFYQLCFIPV

Cytochrome P450 2C19 = Cytochrome P450 2C19 (Homo sapiens, UniProt P33261); experiment: Inhibition of CYP2C19 (unknown origin); assay type: ADME
Cytochrome P450 2C19, sequence (P33261 whole entry): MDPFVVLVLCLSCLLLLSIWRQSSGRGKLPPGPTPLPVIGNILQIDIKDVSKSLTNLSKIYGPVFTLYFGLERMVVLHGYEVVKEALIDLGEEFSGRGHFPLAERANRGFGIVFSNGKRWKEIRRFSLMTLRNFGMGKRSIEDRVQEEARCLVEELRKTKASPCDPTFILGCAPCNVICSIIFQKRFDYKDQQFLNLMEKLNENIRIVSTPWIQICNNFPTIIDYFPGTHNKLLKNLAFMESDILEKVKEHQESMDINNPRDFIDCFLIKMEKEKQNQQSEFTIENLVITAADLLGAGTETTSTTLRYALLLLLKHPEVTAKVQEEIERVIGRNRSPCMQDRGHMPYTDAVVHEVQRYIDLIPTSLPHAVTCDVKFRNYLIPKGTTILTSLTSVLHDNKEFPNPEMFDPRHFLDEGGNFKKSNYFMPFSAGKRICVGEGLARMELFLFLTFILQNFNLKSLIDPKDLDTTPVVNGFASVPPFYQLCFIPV

Cytochrome P450 2D6 = Cytochrome P450 2D6 (Homo sapiens, UniProt P10635); experiment: Inhibition of CYP2D6 (unknown origin); assay type: ADME
Cytochrome P450 2D6, sequence (P10635 whole entry): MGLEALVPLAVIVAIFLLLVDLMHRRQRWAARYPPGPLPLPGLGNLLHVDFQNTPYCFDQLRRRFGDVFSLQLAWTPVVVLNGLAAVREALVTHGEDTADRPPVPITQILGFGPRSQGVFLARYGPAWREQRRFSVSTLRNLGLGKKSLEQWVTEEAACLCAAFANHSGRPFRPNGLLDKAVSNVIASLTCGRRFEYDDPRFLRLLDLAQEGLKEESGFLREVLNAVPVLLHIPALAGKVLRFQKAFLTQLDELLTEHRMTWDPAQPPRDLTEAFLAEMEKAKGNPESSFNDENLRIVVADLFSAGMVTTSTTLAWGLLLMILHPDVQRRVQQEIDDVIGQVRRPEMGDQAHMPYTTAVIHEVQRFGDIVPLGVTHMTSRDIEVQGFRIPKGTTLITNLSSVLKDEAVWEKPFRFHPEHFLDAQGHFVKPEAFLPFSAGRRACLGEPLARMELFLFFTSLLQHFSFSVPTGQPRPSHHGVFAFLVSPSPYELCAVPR

Cytochrome P450 3A4 = Cytochrome P450 3A4 (Homo sapiens, UniProt P08684); experiment: Inhibition of CYP3A4 (unknown origin); assay type: ADME
Cytochrome P450 3A4, sequence (P08684 whole entry): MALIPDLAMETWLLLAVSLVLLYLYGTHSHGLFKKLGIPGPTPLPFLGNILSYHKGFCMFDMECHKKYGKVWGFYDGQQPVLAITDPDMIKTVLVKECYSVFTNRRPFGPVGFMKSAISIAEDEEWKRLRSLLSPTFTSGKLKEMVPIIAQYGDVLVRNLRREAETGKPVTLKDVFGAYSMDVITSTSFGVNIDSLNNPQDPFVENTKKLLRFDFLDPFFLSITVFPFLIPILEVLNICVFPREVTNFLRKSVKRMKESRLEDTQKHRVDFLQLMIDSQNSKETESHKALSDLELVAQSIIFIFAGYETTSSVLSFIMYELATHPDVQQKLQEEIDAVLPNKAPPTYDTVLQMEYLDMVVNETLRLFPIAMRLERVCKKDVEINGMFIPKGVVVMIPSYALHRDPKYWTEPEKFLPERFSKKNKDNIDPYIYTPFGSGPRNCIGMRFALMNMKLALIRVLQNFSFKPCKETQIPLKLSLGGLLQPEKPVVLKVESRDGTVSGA

Ratio (Plasma): 47 | EC50 [3]: 0.00071 µM | EC50 [4]: 2.9 µM | concentration at 4 h [5]: 2510 nM | concentration at 24 h [7]: 54 nM | fraction unbound [11]: 0.005 | fraction unbound [12]: 0.006 | fraction unbound [13]: 0.024 | fraction unbound [14]: 0.274 | fraction unbound [15]: 0.065 | inhibition (Homo sapiens [18]): < 5% | inhibition (Homo sapiens [19]): 12% | IC50 (Cytochrome P450 1A2): > 40 µM | IC50 (Cytochrome P450 2B6): > 40 µM | IC50 (Cytochrome P450 2C8): > 40 µM | IC50 (Cytochrome P450 2C9): > 40 µM | IC50 (Cytochrome P450 2C19): > 40 µM | IC50 (Cytochrome P450 2D6): > 40 µM | IC50 (Cytochrome P450 3A4): > 40 µM
SMILES: O=C(O)C1CN(Cc2ccc(-c3noc(-c4onc(-c5ccccn5)c4C(F)(F)F)n3)cc2)C1
Ratio EC50 [1]: 4100 | inhibition in vivo at 1 mg/kg (Rattus norvegicus [2]): 85% | inhibition in vivo at 1 mg/kg (Rattus norvegicus [6]): 80% | inhibition in vivo at 0.3 mg/kg (Rattus norvegicus [8]): 50% | Ratio EC50 (CHO [9]): 3.2 | Ratio EC50 (CHO [10]): 3.2 | Activity (Salmonella typhimurium): Non-toxic | inhibition at 10 µM (hERG (KCNH2) [16]): 13% | inhibition at 30 µM (hERG (KCNH2) [17]): 34%
